ChEMBL document CHEMBL4118255, “Synthesis and antibacterial evaluation of novel 11-O-aralkylcarbamoyl-3-O-descladinosylclarithromycin derivatives” (2018)
Converted amounts (≈) assume the structure as drawn.

Experiments:
Type in all cases: functional
Staphylococcus aureus [1] = assay: Antibacterial activity against methicillin-resistant Staphylococcus aureus ATCC 43300 after 24 hrs by tube-dilution method; conditions: ATCC 43300, 24 h
Summary of the method: (§1)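 MIC determined by the NCCLS-recommended standard broth microdilution method against erythromycin-resistant S. pneumoniae strains (A22072 mef, B1 erm, AB11 erm plus mef) and methicillin-resistant S. aureus ATCC43300.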

Escherichia coli = assay: Antibacterial activity against penicillin-susceptible Escherichia coli ATCC 25922 incubated for 24 hrs by […]; conditions: ATCC 25922, 24 h
Streptococcus pneumoniae [2] = assay: Antibacterial activity against erythromycin-resistant Streptococcus pneumoniae B1 harboring ermB gene after 24 hrs by tube-dilution method; conditions: B1, 24 h; summary of the method: as §1
Pseudomonas aeruginosa = assay: Antibacterial activity against penicillin-susceptible Pseudomonas aeruginosa ATCC 27853 incubated for 24 hrs by […]; conditions: ATCC 27853, 24 h
Streptococcus pneumoniae [3] = assay: Antibacterial activity against erythromycin-resistant Streptococcus pneumoniae AB11 harboring ermB and mefA genes after 24 hrs by tube-dilution method; conditions: AB11, 24 h; summary of the method: as §1
Bacillus subtilis = assay: Antibacterial activity against erythromycin-susceptible Bacillus subtilis ATCC 9372 after 24 hrs by tube-dilution method; conditions: ATCC 9372, 24 h
Summary of the method: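 MIC by standard NCCLS broth microdilution. Reference macrolides clarithromycin and azithromycin run alongside.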

Streptococcus pyogenes [4] = assay: Antibacterial activity against erythromycin-susceptible Streptococcus pyogenes after 24 hrs […]
Streptococcus pneumoniae [5] = assay: Antibacterial activity against erythromycin-resistant Streptococcus pneumoniae A22072 harboring mefA gene after 24 hrs by […]; conditions: A22072, 24 h
Streptococcus pyogenes [6] = assay: Antibacterial activity against erythromycin-resistant Streptococcus pyogenes R1 after 24 hrs by tube-dilution method; conditions: R1, 24 h
Staphylococcus aureus [7] = assay: Antibacterial activity against erythromycin-susceptible Staphylococcus aureus ATCC 25923 after 24 hrs by […]; conditions: ATCC 25923, 24 h
Streptococcus pneumoniae [8] = assay: Potency index, ratio of clarithromycin MIC to compound MIC for erythromycin-resistant Streptococcus pneumoniae A22072 harboring mefA gene
Streptococcus pneumoniae [9] = assay: Potency index, ratio of azithromycin MIC to compound MIC for erythromycin-resistant Streptococcus pneumoniae A22072 harboring mefA gene
Staphylococcus aureus [10] = assay: Potency index, ratio of clarithromycin MIC to compound MIC for methicillin-resistant Staphylococcus aureus ATCC 43300
Staphylococcus aureus [11] = assay: Potency index, ratio of azithromycin MIC to compound MIC for methicillin-resistant Staphylococcus aureus ATCC 43300

| SMILES | MIC (Staphylococcus aureus [1]) [µg/mL] | MIC (Escherichia coli) [µg/mL] | MIC (Streptococcus pneumoniae [2]) [µg/mL] | MIC (Pseudomonas aeruginosa) [µg/mL] | MIC (Streptococcus pneumoniae [3]) [µg/mL] | MIC (Bacillus subtilis) [µg/mL] | MIC (Streptococcus pyogenes [4]) [µg/mL] | MIC (Streptococcus pneumoniae [5]) [µg/mL] | MIC (Streptococcus pyogenes [6]) [µg/mL] | MIC (Staphylococcus aureus [7]) [µg/mL] | Ratio (Streptococcus pneumoniae [8]) | Ratio (Streptococcus pneumoniae [9]) | Ratio (Staphylococcus aureus [10]) | Ratio (Staphylococcus aureus [11]) |
| --- | --- | --- | --- | --- | --- | --- | --- | --- | --- | --- | --- | --- | --- | --- |
| CC[C@H]1OC(=O)[C@H](C)C(=O)[C@H](C)[C@@H](O[C@@H]2O[C@H](C)C[C@H](N(C)C)[C@H]2O)[C@](C)(OC)C[C@@H](C)C(=O)[C@H](C)[C@@H](OC(=O)NCCNC(=O)C#Cc2ccc(F)cc2)[C@]1(C)O | 128 (≈ 156 µM) | > 128 | 128 (≈ 156 µM) | > 128 | 64 (≈ 78.1 µM) | 2 (≈ 2.44 µM) | 1 (≈ 1.22 µM) | 2 (≈ 2.44 µM) | > 128 | 16 (≈ 19.5 µM) |  |  |  |  |
| CC[C@H]1OC(=O)[C@H](C)C(=O)[C@H](C)[C@@H](O[C@@H]2O[C@H](C)C[C@H](N(C)C)[C@H]2O)[C@](C)(OC)C[C@@H](C)C(=O)/C(C)=C/[C@]1(C)O | > 128 | > 128 | > 128 | 64 (≈ 112 µM) | > 128 | 128 (≈ 225 µM) | > 16 | 64 (≈ 112 µM) | > 128 | > 128 |  |  |  |  |
| CC[C@H]1OC(=O)[C@H](C)C(=O)[C@H](C)[C@@H](O[C@@H]2O[C@H](C)C[C@H](N(C)C)[C@H]2O)[C@](C)(OC)C[C@@H](C)C(=O)[C@H](C)[C@@H](OC(=O)NCCNC(=O)C#Cc2cccc3ccccc23)[C@]1(C)O | 64 (≈ 75.1 µM) | > 128 | 128 (≈ 150 µM) | > 128 | 128 (≈ 150 µM) | 1 (≈ 1.17 µM) | 0.5 (≈ 0.587 µM) | 1 (≈ 1.17 µM) | 64 (≈ 75.1 µM) | 16 (≈ 18.8 µM) |  |  |  |  |
| CC[C@H]1OC(=O)[C@H](C)[C@@H](OC(=O)Cc2cccnc2)[C@H](C)[C@@H](O[C@@H]2O[C@H](C)C[C@H](N(C)C)[C@H]2O)[C@](C)(OC)C[C@@H](C)C(=O)[C@H](C)[C@@H](OC(=O)NCCNC(=O)/C=C/c2ccc([N+](=O)[O-])cc2)[C@]1(C)O | 64 (≈ 66 µM) | 128 (≈ 132 µM) | 32 (≈ 33 µM) | 128 (≈ 132 µM) | 8 (≈ 8.25 µM) | 4 (≈ 4.12 µM) | 0.125 (≈ 0.129 µM) | 1 (≈ 1.03 µM) | > 128 | 8 (≈ 8.25 µM) |  |  |  |  |
| CC[C@H]1OC(=O)[C@H](C)C(=O)[C@H](C)[C@@H](O[C@@H]2O[C@H](C)C[C@H](N(C)C)[C@H]2O)[C@](C)(OC)C[C@@H](C)C(=O)[C@H](C)[C@@H](OC(=O)NCCNC(=O)C#Cc2ccccc2Cl)[C@]1(C)O | 128 (≈ 153 µM) | > 128 | 128 (≈ 153 µM) | > 128 | 128 (≈ 153 µM) | 4 (≈ 4.78 µM) | 1 (≈ 1.2 µM) | 2 (≈ 2.39 µM) | > 128 | 16 (≈ 19.1 µM) |  |  |  |  |
| CC[C@H]1OC(=O)[C@H](C)[C@@H](OC(=O)Cc2cccnc2)[C@H](C)[C@@H](O[C@@H]2O[C@H](C)C[C@H](N(C)C)[C@H]2O)[C@](C)(OC)C[C@@H](C)C(=O)[C@H](C)[C@@H](OC(=O)NCCNC(=O)c2ccc([N+](=O)[O-])cc2)[C@]1(C)O | 128 (≈ 136 µM) | 64 (≈ 67.8 µM) | 32 (≈ 33.9 µM) | 64 (≈ 67.8 µM) | 8 (≈ 8.47 µM) | 2 (≈ 2.12 µM) | 0.03 (≈ 0.0318 µM) | 0.5 (≈ 0.53 µM) | > 128 | 1 (≈ 1.06 µM) | 4 | 8 |  |  |
| CC[C@H]1OC(=O)[C@H](C)[C@@H](OC(=O)Cc2cccnc2)[C@H](C)[C@@H](O[C@@H]2O[C@H](C)C[C@H](N(C)C)[C@H]2O)[C@](C)(OC)C[C@@H](C)C(=O)[C@H](C)[C@@H](OC(=O)NCCNC(=O)C#Cc2ccc(C)cc2)[C@]1(C)O | 128 (≈ 137 µM) | > 128 | 64 (≈ 68.3 µM) | > 128 | 32 (≈ 34.1 µM) | 2 (≈ 2.13 µM) | 0.25 (≈ 0.267 µM) | 1 (≈ 1.07 µM) | > 128 | 8 (≈ 8.54 µM) |  |  |  |  |
| CC[C@H]1OC(=O)[C@H](C)C(=O)[C@H](C)[C@@H](O[C@@H]2O[C@H](C)C[C@H](N(C)C)[C@H]2O)[C@](C)(OC)C[C@@H](C)C(=O)[C@H](C)[C@@H](OC(=O)NCCNC(=O)C#Cc2ccc(Br)cc2)[C@]1(C)O | 16 (≈ 18.2 µM) | 128 (≈ 145 µM) | 128 (≈ 145 µM) | > 128 | 32 (≈ 36.3 µM) | 1 (≈ 1.14 µM) | 1 (≈ 1.14 µM) | 2 (≈ 2.27 µM) | 64 (≈ 72.7 µM) | 8 (≈ 9.08 µM) |  |  | 8 | 8 |
